Measurements reported in ChEMBL document CHEMBL3407428, “Synthesis, in vitro and in vivo antitumor activity of scopoletin-cinnamic acid hybrids” (Eur J Med Chem, 2015).
The source made the active and inactive calls. No cut-off for these calls is given here.

Assays:
MCF7 = experiment: Cytotoxicity against human MCF7 cells assessed as growth inhibition at 10^-5 M after 72 hrs by MTT assay relative to control; assay type: functional; details: MCF7, 72 h, read-out: GI
HeLa = experiment: Cytotoxicity against human HeLa cells assessed as growth inhibition at 10^-5 M after 72 hrs by MTT assay relative to control; assay type: functional; details: read-out: GI
[1] = Cytotoxicity against human HCT116 cells assessed as growth inhibition at 10^-5 M after 72 hrs by MTT assay relative to control; assay type: functional; details: HCT-116, 72 h, read-out: GI
MDA-MB-231 [2] = experiment: Cytotoxicity against human MDA-MB-231 cells assessed as growth inhibition at 10^-5 M after 72 hrs by MTT assay relative to control; assay type: functional; details: MDA-MB-231, 72 h, read-out: GI
A549 [3] = experiment: Cytotoxicity against human A549 cells assessed as growth inhibition at 10^-5 M after 72 hrs by MTT assay relative to control; assay type: functional; details: A549, 72 h, read-out: GI
[4] = Cytotoxicity against human HCT116 cells assessed as growth inhibition after 72 hrs by MTT assay; assay type: functional, cell-based; details: HCT-116, 72 h
Method in brief: (§1)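 MTT viability assay. Cells were seeded at 5000 per well, incubated overnight, then exposed to compound at a range of concentrations for 72 h. MTT was added from a 5 mg/mL stock for 4 h, and absorbance was read at 570 nm. IC50 (50% viability inhibition) was calculated by the logit method. Each concentration was run at least three times.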

A549 [5] = experiment: Induction of apoptosis in human A549 cells assessed as dead cells at 1 uM after 24 hrs by Annexin V and propidium iodide staining-based flow cytometric analysis (reference value: 1.4%); assay type: functional
A549 [6] = experiment: Induction of apoptosis in human A549 cells assessed as late apoptotic cells at 0.1 uM after 24 hrs by Annexin V and propidium iodide staining-based flow cytometric analysis (reference value: 7.4%); assay type: functional
A549 [7] = experiment: Induction of apoptosis in human A549 cells assessed as viable cells at 0.1 uM after 24 hrs by Annexin V and propidium iodide staining-based flow cytometric analysis (reference value: 83%); assay type: functional; details: A549, 24 h, read-out: Activity
A549 [8] = experiment: Induction of apoptosis in human A549 cells assessed as early apoptotic cells at 1 uM after 24 hrs by Annexin V and propidium iodide staining-based flow cytometric analysis (reference value: 8.2%); assay type: functional
A549 [9] = experiment: Cell cycle arrest in human A549 cells assessed as accumulation at S phase at 0.01 uM after 24 hrs by propidium iodide staining-based flow cytometric analysis relative to control; assay type: functional
Method in brief: (§2)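 A549 cells (3 × 10^5 per well) were seeded overnight, then treated at 0, 0.01, 0.1 or 1 µM for 24 h. Cells were harvested, washed in cold PBS and fixed in cold 70% ethanol for at least 24 h. They were then RNase A-treated and stained with propidium iodide (50 µg/mL) at room temperature. DNA content was analysed by FACSCalibur flow cytometry.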

MDA-MB-231 [10] = experiment: Cytotoxicity against human MDA-MB-231 cells assessed as growth inhibition after 72 hrs by MTT assay; assay type: functional, cell-based; details: MDA-MB-231, 72 h; method in brief: as §1
A549 [11] = experiment: Induction of apoptosis in human A549 cells assessed as late apoptotic cells at 0.01 uM after 24 hrs by Annexin V and propidium iodide staining-based flow cytometric analysis (reference value: 7.4%); assay type: functional
A549 [12] = experiment: Induction of apoptosis in human A549 cells assessed as early apoptotic cells at 0.1 uM after 24 hrs by Annexin V and propidium iodide staining-based flow cytometric analysis (reference value: 8.2%); assay type: functional
A549 [13] = experiment: Induction of apoptosis in human A549 cells assessed as dead cells at 0.01 uM after 24 hrs by Annexin V and propidium iodide staining-based flow cytometric analysis (reference value: 1.4%); assay type: functional
A549 [14] = experiment: Induction of apoptosis in human A549 cells assessed as early apoptotic cells at 0.01 uM after 24 hrs by Annexin V and propidium iodide staining-based flow cytometric analysis (reference value: 8.2%); assay type: functional
Mus musculus [15] = experiment: Toxicity in C57BL/6 mouse allografted with mouse LLC cells assessed as change in body weight at 2.5 to 10 mg/kg, ip administered for 14 days measured during compound dosing; assay type: organism-based; parameters: dose 2.5-10 mg/kg, route intraperitoneal; details: in vivo, 336 h
Method in brief: (§3)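 LLC-bearing female C57BL/6 mice (18–22 g; 3 × 10^6 cells s.c., right flank) were randomized into groups of 10 and dosed i.p. daily for 14 days, with a saline control. Body weight was recorded every day from the first treatment.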

A549 [16] = experiment: Induction of apoptosis in human A549 cells assessed as dead cells at 0.1 uM after 24 hrs by Annexin V and propidium iodide staining-based flow cytometric analysis (reference value: 1.4%); assay type: functional
A549 [17] = experiment: Cell cycle arrest in human A549 cells assessed as accumulation at G2/M phase at 0.01 to 1 uM after 24 hrs by propidium iodide staining-based flow cytometric analysis; assay type: functional; method in brief: as §2
A549 [18] = experiment: Cell cycle arrest in human A549 cells assessed as accumulation at S phase at 0.1 uM after 24 hrs by propidium iodide staining-based flow cytometric analysis relative to control; assay type: functional; method in brief: as §2
A549 [19] = experiment: Induction of apoptosis in human A549 cells assessed as viable cells at 0.01 uM after 24 hrs by Annexin V and propidium iodide staining-based flow cytometric analysis (reference value: 83%); assay type: functional; details: A549, 24 h, read-out: Activity
A549 [20] = experiment: Induction of apoptosis in human A549 cells assessed as late apoptotic cells at 1 uM after 24 hrs by Annexin V and propidium iodide staining-based flow cytometric analysis (reference value: 7.4%); assay type: functional
[21] = test system: Lewis lung carcinoma cell line; experiment: Antitumor activity against mouse LLC cells allografted in C57BL/6 mouse assessed as tumor growth inhibition at 2.5 mg/kg, ip administered for 14 days measured on day 15 relative to control; assay type: functional; details: route intraperitoneal, read-out: TGI
Method in brief: (§4)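 Female C57BL/6 mice (18–22 g) given 3 × 10^6 Lewis lung cancer cells subcutaneously in the right flank; dosing began 7 to 21 days after inoculation. Mice were randomized into groups of 10. Treatment was intraperitoneal daily for 14 days at 2.5, 5 or 10 mg/kg, with a saline control group. Tumors were excised and weighed when the mice were killed after 14 days.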

[22] = test system: Lewis lung carcinoma cell line; experiment: Antitumor activity against mouse LLC cells allografted in C57BL/6 mouse assessed as tumor growth inhibition at 10 mg/kg, ip administered for 14 days measured on day 15 relative to control; assay type: functional; details: route intraperitoneal, read-out: TGI; method in brief: as §4
A549 [23] = experiment: Induction of apoptosis in human A549 cells assessed as viable cells at 1 uM after 24 hrs by Annexin V and propidium iodide staining-based flow cytometric analysis (reference value: 83%); assay type: functional; details: A549, 24 h, read-out: Activity
A549 [24] = experiment: Cell cycle arrest in human A549 cells assessed as accumulation at S phase at 1 uM after 24 hrs by propidium iodide staining-based flow cytometric analysis relative to control; assay type: functional; method in brief: as §2
[25] = test system: Lewis lung carcinoma cell line; experiment: Antitumor activity against mouse LLC cells allografted in ip dosed C57BL/6 mouse assessed as tumor growth inhibition administered for 14 days measured on day 15; assay type: functional, organism-based; method in brief: as §4
A549 [26] = experiment: Cell cycle arrest in human A549 cells assessed as accumulation at G0/G1 phase at 0.01 to 1 uM after 24 hrs by propidium iodide staining-based flow cytometric analysis; assay type: functional; details: in the assay text read “S phase” for “G0/G1 phase”; method in brief: as §2
[27] = test system: Lewis lung carcinoma cell line; experiment: Antitumor activity against mouse LLC cells allografted in C57BL/6 mouse assessed as tumor growth inhibition at 5 mg/kg, ip administered for 14 days measured on day 15 relative to control; assay type: functional; details: route intraperitoneal, read-out: TGI; method in brief: as §4
A549 [28] = experiment: Cytotoxicity against human A549 cells assessed as growth inhibition after 72 hrs by MTT assay; assay type: functional, cell-based; details: A549, 72 h; method in brief: as §1
Mus musculus [29] = experiment: Toxicity in C57BL/6 mouse allografted with mouse LLC cells assessed as decrease in body weight at 2.5 mg/kg, ip administered for 14 days measured during compound dosing; assay type: organism-based; parameters: dose 2.5 mg/kg, route intraperitoneal; details: in vivo, 336 h; method in brief: as §3

Structure (SMILES): COc1cc2ccc(=O)oc2cc1OC(=O)/C=C/c1cc(OC)c(OC)c(OC)c1
- inhibition of growth at 10 µM (MCF7): 18%
- inhibition of growth at 10 µM (HeLa): 0.93%
- inhibition of growth at 10 µM [1]: 18.9%
- inhibition of growth at 10 µM (MDA-MB-231 [2]): 11.8%
- inhibition of growth at 10 µM (A549 [3]): 20.6%

Structure (SMILES): COc1cc2ccc(=O)oc2cc1OC(=O)/C=C/c1ccc(F)cc1
- inhibition of growth at 10 µM (MCF7): 1.77%
- inhibition of growth at 10 µM (HeLa): 3.89%
- inhibition of growth at 10 µM [1]: 18%
- inhibition of growth at 10 µM (MDA-MB-231 [2]): 19.3%
- inhibition of growth at 10 µM (A549 [3]): 21.4%

Structure (SMILES): COc1cc2cc(NC(=O)/C=C/c3ccc(Cl)cc3)c(=O)oc2cc1O
- IC50 [4]: 684 nM
- Activity (A549 [5]): 1.8%
- Activity (A549 [6]): 3.6%
- viability at 0.1 µM (A549 [7]): 85.7%
- Activity (A549 [8]): 24.3%
- inhibition of growth at 10 µM (MCF7): 70.1%
- Activity (A549 [9]): 9.2%
- IC50 (MDA-MB-231 [10]): 231 nM
- Activity (A549 [11]): 3.7%
- Activity (A549 [12]): 8.3%
- Activity (A549 [13]): 4.3%
- inhibition of growth at 10 µM (HeLa): 86.2%
- Activity (A549 [14]): 5.7%
- Activity (Mus musculus [15]): Non-toxic
- Activity (A549 [16]): 2.4%
- Activity (A549 [17]): inactive
- inhibition of growth at 10 µM [1]: 64.3%
- Activity (A549 [18]): 19.6%
- viability at 0.01 µM (A549 [19]): 86.4%
- Activity (A549 [20]): 7.3%
- inhibition of growth at 10 µM (MDA-MB-231 [2]): 70.8%
- inhibition in vivo at 2.5 mg/kg [21]: 18.1%
- inhibition in vivo at 10 mg/kg [22]: 49.5%
- viability at 1 µM (A549 [23]): 66.5%
- inhibition of growth at 10 µM (A549 [3]): 87.9%
- Activity (A549 [24]): 19.3%
- TGI [25]: Dose-dependent effect
- Activity (A549 [26]): Active
- inhibition in vivo at 5 mg/kg [27]: 33.6%
- IC50 (A549 [28]): 249 nM

Structure (SMILES): COc1cc2ccc(=O)oc2cc1OC(=O)/C=C/c1ccccc1
- inhibition of growth at 10 µM (MCF7): 3.65%
- inhibition of growth at 10 µM (HeLa): 19.4%
- inhibition of growth at 10 µM [1]: 12.2%
- inhibition of growth at 10 µM (MDA-MB-231 [2]): 10.1%
- inhibition of growth at 10 µM (A549 [3]): 19.4%

Structure (SMILES): COc1cccc2c1C(=O)c1c(O)c3c(c(O)c1C2=O)C[C@@](O)(C(=O)CO)C[C@@H]3O[C@H]1C[C@H](N)[C@H](O)[C@H](C)O1 [DOXORUBICIN]
- IC50 [4]: 477 nM
- inhibition of growth at 10 µM (MCF7): 84.9%
- IC50 (MDA-MB-231 [10]): 1550 nM
- inhibition of growth at 10 µM (HeLa): 82%
- inhibition of growth at 10 µM [1]: 79%
- inhibition of growth at 10 µM (MDA-MB-231 [2]): 89.3%
- inhibition in vivo at 2.5 mg/kg [21]: 52.5%
- inhibition of growth at 10 µM (A549 [3]): 92%
- Activity (Mus musculus [29]): Toxic
- IC50 (A549 [28]): 1280 nM

Structure (SMILES): COc1cc2ccc(=O)oc2cc1OC(=O)/C=C/c1ccc(Cl)cc1
- inhibition of growth at 10 µM (MCF7): 22.8%
- inhibition of growth at 10 µM (HeLa): 22.4%
- inhibition of growth at 10 µM [1]: 21.1%
- inhibition of growth at 10 µM (MDA-MB-231 [2]): 20.3%
- inhibition of growth at 10 µM (A549 [3]): 2.73%

Structure (SMILES): COc1ccc(/C=C/C(=O)Nc2cc3cc(OC)c(O)cc3oc2=O)cc1
- IC50 [4]: 505 nM
- inhibition of growth at 10 µM (MCF7): 44.8%
- IC50 (MDA-MB-231 [10]): 578 nM
- inhibition of growth at 10 µM (HeLa): 60.9%
- inhibition of growth at 10 µM [1]: 75.7%
- inhibition of growth at 10 µM (MDA-MB-231 [2]): 61.4%
- inhibition of growth at 10 µM (A549 [3]): 88.6%
- IC50 (A549 [28]): 649 nM

Structure (SMILES): COc1cc2ccc(=O)oc2cc1O [SCOPOLETIN]
- IC50 [4]: > 30000 nM
- inhibition of growth at 10 µM (MCF7): 2.63%
- IC50 (MDA-MB-231 [10]): > 30000 nM
- inhibition of growth at 10 µM (HeLa): 0.98%
- inhibition of growth at 10 µM [1]: 1.36%
- inhibition of growth at 10 µM (MDA-MB-231 [2]): 8.47%
- inhibition of growth at 10 µM (A549 [3]): 4.23%
- IC50 (A549 [28]): > 30000 nM
